Reference: ChEMBL document CHEMBL5344415, “Synthesis and Characterization of Phenylalanine Amides Active against Mycobacterium abscessus and Other Mycobacteria” (J Med Chem, 2023)
In brackets after ≈: the same amount, converted by molar mass.

How the values were obtained:
[1] = system: Mycobacteroides abscessus; assay: Antibacterial activity against Mycobacterium abscessus Bamboo harboring inactive clarithromycin-sensitive erm41 C28 sequevar assessed as bacterial growth inhibition incubated for 3 days in 7H9 medium by optical density based method; format: functional; conditions: 72 h, time 3 day
[2] = system: Mycobacteroides abscessus; assay: Antibacterial activity against MMV688845-resistant Mycobacterium abscessus Bamboo 845R-2.1 harboring rpoB/beta subunit P473L mutation assessed as bacterial growth inhibition incubated for 3 days by optical density based analysis; format: functional; conditions: Bamboo 845R-2.1, 72 h, time 3 day
How it was run: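 Tenfold-point twofold dilution series in 7H9, final DMSO 1 %. Final ranges typically 50–0.098 or 6.25–0.012 μM. Mid-log culture added to an initial OD₆₀₀ of 0.05 (5*10⁶ CFU/mL). Incubated 3 days at 37 °C with shaking at 110 rpm. Growth taken as OD₆₀₀ on day 3 minus day 0, as % of drug-free wells. MIC₉₀ read visually from the curves. Clarithromycin as control. Two biological replicates, averaged.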

[3] = system: Mycobacteroides abscessus; assay: Antibacterial activity against Mycobacterium abscessus ATCC 19977 expressing tomato RFP assessed as bacterial growth inhibition incubated for 3 days in MHII medium by RFP fluorescence based broth microdilution method; format: functional; conditions: ATCC 19977, 72 h, time 3 day
How it was run: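 Broth microdilution in MHII broth with 0.05 % Tween 80, against the RFP-expressing strain. Twofold nine-point dilution series. Inoculum 5 x 10⁵ cells/mL from a mid-log preculture. Incubated 3 days at 37 °C. Read-out by RFP fluorescence (ex 544/em 590 nm). Controls were 1 % DMSO and 100 μM amikacin. MIC₉₀ from duplicates, averaged.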

[4] = system: Mycobacterium tuberculosis; assay: Antibacterial activity against Mycobacterium tuberculosis H37Rv ATCC 27294 assessed as bacterial growth inhibition incubated for 7 days in 7H9 medium by optical density based microplate reader analysis; format: functional; conditions: H37Rv ATCC 27294, 168 h, time 7 day
How it was run: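 Compounds serially diluted in flat-bottom 96-well plates. Mid-log culture mixed in to a final OD₆₀₀ of 0.05. Sealed plates incubated in humidified boxes at 37 °C for 7 days with shaking at 80 rpm. Turbidity read at 600 nm. MIC₉₀ taken from dose–response curves. Two biological replicates, averaged.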

[5] = system: Mycolicibacterium smegmatis; assay: Antibacterial activity against Mycobacterium smegmatis mc2 155 expressing tomato RFP assessed as bacterial growth inhibition incubated for 3 days in 7H9 medium by RFP fluorescence based broth microdilution method; format: functional; conditions: mc2 155, 72 h, time 3 day
How it was run: (§1)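 Broth microdilution in 7H9 with 10 % ADS and 0.05 % Tween 80. Twofold nine-point dilution series. Inoculum 5 x 10⁵ cells/mL taken from a mid-log preculture. Incubation at 37 °C, 3 days for M. smegmatis and M. abscessus, 5 days for M. intracellulare. Read-out by RFP fluorescence (ex 544/em 590 nm). Controls were 1 % DMSO and 100 μM amikacin. MIC₉₀ from duplicates, averaged.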

[6] = system: Mycobacteroides abscessus; assay: Antibacterial activity against Mycobacterium abscessus ATCC 19977 expressing tomato RFP assessed as bacterial growth inhibition incubated for 3 days in 7H9 medium by RFP fluorescence based broth microdilution method; format: functional; conditions: ATCC 19977, 72 h, time 3 day; how it was run: as §1
[7] = system: A-375; assay: Cytotoxicity against human A-375 cells assessed as reduction in cell viability incubated for 72 hrs by SRB assay; format: toxicity, cell-based
[8] = system: Mycobacteroides abscessus; assay: Antibacterial activity against Mycobacterium abscessus ATCC 19977 expressing tomato RFP infected in human THP-1 cells assessed as bacterial growth inhibition incubated for 4 days in RPMI medium by RFP fluorescence based assay; format: functional; conditions: ATCC 19977, 96 h, time 4 day
How it was run: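 RFP M. abscessus washed, moved into RPMI, filtered through 5 µm and opsonised with 10 % human serum for 30 min. THP-1 cells infected at MOI 5:1 with PMA 40 ng/mL for 4 h at 37 °C, then washed. Infected cells (1x10⁵/well) given a ten-point twofold series. Incubated 4 days at 37 °C, 5 % CO₂. Cells PFA-fixed and DAPI-stained. RFP quantified by imaging. Controls were DMSO and 1.5 µM bedaquiline. Duplicate.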

[9] = system: Mycobacterium intracellulare; assay: Antibacterial activity against Mycobacterium intracellulare ATCC 35761 expressing tomato RFP assessed as bacterial growth inhibition incubated for 5 days in 7H9 medium by RFP fluorescence based broth microdilution method; format: functional; conditions: ATCC 35761, 120 h, time 5 day; how it was run: as §1
[10] = system: A2780; assay: Cytotoxicity against human A2780 cells assessed as reduction in cell viability incubated for 72 hrs by SRB assay; format: toxicity, cell-based
[11] = system: HeLa; assay: Cytotoxicity against human HeLa cells assessed as reduction in cell viability incubated for 72 hrs by SRB assay; format: toxicity, cell-based
[12] = system: NIH3T3; assay: (§2) Cytotoxicity against mouse NIH3T3 cells assessed as reduction in cell viability incubated for 72 hrs by SRB assay; format: toxicity, cell-based; conditions: nih3t3
[13] = Kinetic solubility of compound in PBS at 0.78 to 500 uM measured immediately by nephelometric method; format: physicochemical; conditions: buffer, dose 0.78-500 µM
How it was run: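 DMSO stocks prediluted in DMSO, then diluted 1:50 into PBS (2 % DMSO final) and read immediately by nephelometry at 0.78–500 μM; blank-corrected data fitted by segmental regression; quadruplicates from one stock.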

[14] = system: HT-29; assay: Cytotoxicity against human HT-29 cells assessed as reduction in cell viability incubated for 72 hrs by SRB assay; format: toxicity, cell-based
[15] = system: MCF7; assay: Cytotoxicity against human MCF7 cells assessed as reduction in cell viability incubated for 72 hrs by SRB assay; format: toxicity, cell-based
[16] = as §2; format: toxicity, cell-based; conditions: mouse, NIH3T3 cells
[17] = system: HEK293; assay: Cytotoxicity against HEK293 cells assessed as reduction in cell viability incubated for 72 hrs by SRB assay; format: toxicity, cell-based, Homo sapiens
[18] = system: Mycobacteroides abscessus; assay: Bactericidal activity against Mycobacterium abscessus ATCC 19977 assessed as reduction in viable bacteria at 3.13 uM incubated for 4 days by microplate dilution assay relative to control; format: functional; conditions: time 4 day
How it was run: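 After 4 days in the microplate dilution assay, 10 µl samples (undiluted or 1:100) were plated on 7H10 with glycerol, ADS and 400 µg/mL hygromycin. Colonies counted after 4 days at 37 °C. Done in triplicate. CFU/mL compared with the inoculum counted before incubation.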

[19] = system: Mycobacteroides abscessus; assay: Bactericidal activity against Mycobacterium abscessus ATCC 19977 assessed as reduction in viable bacteria at 6.25 uM incubated for 4 days by microplate dilution assay relative to control; format: functional; conditions: time 4 day

| SMILES | MIC90 [1] | MIC90 [2] | MIC50 [1] | MIC90 [3] | MIC90 [4] | MIC90 [5] | MIC90 [6] | EC50 [7] | MIC50 [8] | MIC90 [8] | MIC90 [9] | EC50 [10] | EC50 [11] | EC50 [12] | Kinetic_solubility [13] | EC50 [14] | EC50 [15] | EC50 at 72 h [16] | EC50 [17] | further results |
| --- | --- | --- | --- | --- | --- | --- | --- | --- | --- | --- | --- | --- | --- | --- | --- | --- | --- | --- | --- | --- |
| CO[C@H]1/C=C/O[C@@]2(C)Oc3c(C)c(O)c4c(c3C2=O)C2=NC3(CCN(CC(C)C)CC3)NC2=C(NC(=O)/C(C)=C\C=C\[C@H](C)[C@H](O)[C@@H](C)[C@@H](O)[C@@H](C)[C@H](OC(C)=O)[C@@H]1C)C4=O [RIFABUTIN] | 3 µM (≈ 2.54 µg/mL) | 1.1 µM (≈ 0.932 µg/mL) | – | – | – | – | – | – | – | – | – | – | – | – | – | – | – | – | – | – |
| O=C(N[C@H](Cc1cccs1)C(=O)Nc1ccccc1N1CCOCC1)c1cccs1 | 9 µM (≈ 3.97 µg/mL) | – | 2.4 µM (≈ 1.06 µg/mL) | 12.5 µM (≈ 5.52 µg/mL) | 6.25 µM (≈ 2.76 µg/mL) | 1.56 µM (≈ 0.689 µg/mL) | 12.5 µM (≈ 5.52 µg/mL) | > 30 µM | 12.5 µM (≈ 5.52 µg/mL) | > 100 µM | 1.56 µM (≈ 0.689 µg/mL) | 29.5 µM | > 30 µM | 29 µM | 41 µM | 29.8 µM | > 30 µM | – | – | – |
| O=C(N[C@H](Cc1ccccc1)C(=O)Nc1ccccc1N1CCSCC1)c1ccccc1F | 18 µM (≈ 8.34 µg/mL) | – | 3 µM (≈ 1.39 µg/mL) | 50 µM (≈ 23.2 µg/mL) | 6.25 µM (≈ 2.9 µg/mL) | 3.13 µM (≈ 1.45 µg/mL) | 12.5 µM (≈ 5.79 µg/mL) | 18.6 µM | 12.5 µM (≈ 5.79 µg/mL) | > 100 µM | 0.78 µM (≈ 0.362 µg/mL) | 14.9 µM | > 30 µM | – | 28 µM | > 30 µM | 13.6 µM | > 30 µM | 6.3 µM | – |
| O=C(N[C@H](Cc1ccccc1)C(=O)Nc1ccccc1N1CC[S+]([O-])CC1)c1ccccc1F | 2.1 µM (≈ 1.01 µg/mL) | 100 µM (≈ 48 µg/mL) | 0.4 µM (≈ 0.192 µg/mL) | 3.13 µM (≈ 1.5 µg/mL) | – | – | 6.25 µM (≈ 3 µg/mL) | > 30 µM | 0.78 µM (≈ 0.374 µg/mL) | 12.5 µM (≈ 5.99 µg/mL) | 0.1 µM (≈ 0.048 µg/mL) | > 30 µM | > 30 µM | – | 431 µM | > 30 µM | > 30 µM | > 30 µM | > 30 µM | Activity [18]: 81%; Activity [19]: 99% |
| O=C(N[C@H](Cc1ccccc1)C(=O)Nc1cc(F)ccc1N1CCSCC1)c1ccccc1F | 12 µM (≈ 5.78 µg/mL) | – | 1.15 µM (≈ 0.554 µg/mL) | 25 µM (≈ 12 µg/mL) | 1.56 µM (≈ 0.751 µg/mL) | 6.25 µM (≈ 3.01 µg/mL) | 25 µM (≈ 12 µg/mL) | 29.4 µM | 3.13 µM (≈ 1.51 µg/mL) | 100 µM (≈ 48.2 µg/mL) | 0.78 µM (≈ 0.376 µg/mL) | 28.3 µM | 28.3 µM | 28.5 µM | 31 µM | > 30 µM | > 30 µM | – | – | – |
